The text below walks through data of ChEMBL document CHEMBL3259777, “The cannabinoid acids, analogs and endogenous counterparts” (Bioorg Med Chem, 2014).

For data set [1], the system named is Mus musculus. The experiment in a line: Antiinflammatory activity in mouse peritonitis model assessed as reduction of pro-inflammatory cell migration into peritoneal cavity at 0.3 mg/kg, po. Also on record: scale not given: the % may be the effect or the level left. In kind it is functional. In outline:
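Mouse peritonitis induced by thioglycollate challenge. Compound given orally, and migration of pro-inflammatory cells into the peritoneal cavity quantified.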

Data set [2] in a line: Antiinflammatory activity in LPS-induced mouse […] cells assessed as PGJ2 synthesis at 10 uM relative to control. In kind it is functional, RAW264.7.
Data set [3] is described as follows: Antiinflammatory activity in LPS-induced mouse […] cells assessed as PGJ2 synthesis at 3 uM relative to control. It counts as functional, RAW264.7.
Data set [4] can be described thus: Antiinflammatory activity in LPS-induced mouse […] cells assessed as PGJ2 synthesis at 3 uM in presence of polyclonal antiGPR18 relative to control. It counts as functional, RAW264.7.
Data set [5] concerns RAW. The experiment in a line: Antiinflammatory activity in mouse RAW cells assessed as arachidonic acid release at 1.5 uM after 1 hr by liquid scintillation counting analysis in presence of [14C]-arachidonic acid relative to control. In kind it is functional. The method in brief: (§1)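 RAW cells labelled 2 hr with 14C-arachidonic acid, then medium changed to RPMI + 0.1% BSA. Cells treated 1 hr with non-radioactive test agent added in 10 µl DMSO; DMSO alone as control. Release counted by LSC on a 0.1 ml medium aliquot, expressed as treated/control, means ± SD.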

Data set [6] deals with RAW. In words: Antiinflammatory activity in mouse RAW cells assessed as arachidonic acid release at 3 uM after 1 hr by liquid scintillation counting analysis in presence of [14C]-arachidonic acid relative to control. In kind it is functional. In outline:
as §1

Data set [7] deals with RAW. The experiment in a line: Antiinflammatory activity in mouse RAW cells assessed as arachidonic acid release at 6 uM after 1 hr by liquid scintillation counting analysis in presence of [14C]-arachidonic acid relative to control. It counts as functional. The method in brief:
as §1

The test system of data set [8] is RAW. In words: Antiinflammatory activity in mouse RAW cells assessed as arachidonic acid release at 12 uM after 1 hr by liquid scintillation counting analysis in presence of [14C]-arachidonic acid relative to control. It counts as functional. In outline: as §1
Data set [9] deals with RAW. In words: Antiinflammatory activity in mouse RAW cells assessed as arachidonic acid release at 24 uM after 1 hr by liquid scintillation counting analysis in presence of [14C]-arachidonic acid relative to control. It counts as functional. In outline:
as §1

Data set [10] deals with Rattus norvegicus. In words: Analgesic activity in rat assessed as reversal of mechanical hyperalgesia at 0.1 to 1 mg/kg, po. The following applies: dose mg/kg 0.1-1. In kind it is functional.
Data set [11] has as its system Rattus norvegicus. The experiment in a line: Reversal of PAF-induced allodynia in ip dosed rat after 40 to 60 mins by paw withdrawal test. It counts as functional. In outline: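 Rat tonic inflammatory pain model with platelet-activating factor injected into the hind paw. Doses of 3, 4.5, 6.8, 10.1 and 15.2 mg/kg given i.p. Paw withdrawal threshold to mechanical pressure read 40-60 min post-drug. Approximate ED-50 estimated from the dose-response curve for reversal of PAF-induced allodynia.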

For the next data set, the target named is Cannabinoid receptor 1 (Homo sapiens, UniProt P21554). In words: Binding affinity to CB1 receptor (unknown origin).
The test system of data set [12] is Mus musculus. In words: Antiinflammatory activity in mouse assessed as reduction of IL-1beta/TNF-alpha-induced leukocyte count in air pouches at 0.1 mg/kg/day. In kind it is functional. Also on record: scale not given: the % may be the effect or the level left. The method in brief: (§2)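 Mouse acute inflammation: IL-1β and TNFα injected into air pouches formed on the back. Drug dosed daily, and leukocytes counted in pouch exudates.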

Data set [13] relates to Mus musculus. In words: Antiinflammatory activity in mouse assessed as reduction of IL-1beta/TNF-alpha-induced leukocyte count in air pouches at 0.2 mg/kg/day. It counts as functional. Set-up: scale not given: the % may be the effect or the level left. The method in brief:
as §2

The test system of data set [14] is Mus musculus. In words: Antiinflammatory activity in mouse assessed as adhering leukocytes at 1 mg/kg, po after 6 hrs relative to vehicle-treated control. It counts as functional. The method in brief:
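Given orally in oil over 0.01 to 1.0 mg/kg. Peritoneal cells collected from mice 6 hours after dosing and cultured 18-20 hours before leukocyte adhesion was measured. Compared with vehicle-dosed mice.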

A short description of data set [15]: Inhibition of MMP-3 release in TNF alpha-induced HFLS cells at 10 uM. In kind it is functional. The following applies: Homo sapiens.
Data set [16] is described as follows: Induction of LXA4 production in HFLS cells at 1 to 30 uM incubated for 1 hr followed by TNF-alpha challenge for 18 hrs by ELISA relative to control. In kind it is functional, Homo sapiens. For orientation: In an ELISA, binding on a coated surface is turned into a signal by an enzyme label.
Data set [17] deals with Blood. The experiment in a line: Induction of LXA4 production in human blood at 1 to 30 uM incubated for 5 hrs by ELISA. It counts as functional.
In data set [18] the test system is Mus musculus. In words: Reduction of cell invasion to peritoneum in zymosan-A-induced FVB mouse peritonitis model at 1.5 mg/kg, iv by mass spectrometry. Set-up: scale not given: the % may be the effect or the level left. In kind it is functional.
Data set [19] deals with Mus musculus. In words: Induction of LXA4 production in zymosan-A-induced FVB mouse peritonitis model at 1.5 mg/kg, iv by mass spectrometry relative to control. It counts as functional.
Data set [20] has as its system Blood. In words: Induction of LXA4 production in human blood at 25 uM after 1 hr in presence of 12/15 LOX inhibitor baicalein relative to control. It counts as functional.
The nature of data set [21]: Plasma concentration in patient at 20 mg, po after 2 hrs. In kind it is ADME, organism-based. The following applies: human. In outline: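 Single oral 20 mg dose in humans. Plasma sampled two hours post-dose, reported as mean ± R.S.D., n=9; glucuronide measured as well.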
The nature of data set [22]: Drug metabolism in rat hepatocytes assessed as parent compound remaining after 2 hrs. The following applies: read-out: Stability. In kind it is ADME, cell-based, Hepatocyte.
Data set [23] in a line: Drug metabolism in dog hepatocytes assessed as parent compound remaining after 2 hrs. The following applies: read-out: Stability. It counts as ADME, cell-based, Canis lupus familiaris, Hepatocyte.
A short description of data set [24]: Drug metabolism in cynomolgus monkey hepatocytes assessed as parent compound remaining after 2 hrs. It counts as ADME, cell-based, Hepatocyte. The following applies: read-out: Stability.
Data set [25] in a line: Drug metabolism in human hepatocytes assessed as parent compound remaining after 2 hrs. The following applies: read-out: Stability. In kind it is ADME, cell-based, Hepatocyte.
Data set [26] is filed under the species Mus musculus. The experiment in a line: Stimulation of phospholipase A2 in mouse brain synaptosomes using [1-14C]phosphotidylcholine as substrate assessed as arachidonic acid release relative to control. In kind it is subcellular.

Molecules are shown by their SMILES. Where only a bound is given, the exact number is not on record here.

Chain of Cannabinoid receptor 1 (P21554 whole entry): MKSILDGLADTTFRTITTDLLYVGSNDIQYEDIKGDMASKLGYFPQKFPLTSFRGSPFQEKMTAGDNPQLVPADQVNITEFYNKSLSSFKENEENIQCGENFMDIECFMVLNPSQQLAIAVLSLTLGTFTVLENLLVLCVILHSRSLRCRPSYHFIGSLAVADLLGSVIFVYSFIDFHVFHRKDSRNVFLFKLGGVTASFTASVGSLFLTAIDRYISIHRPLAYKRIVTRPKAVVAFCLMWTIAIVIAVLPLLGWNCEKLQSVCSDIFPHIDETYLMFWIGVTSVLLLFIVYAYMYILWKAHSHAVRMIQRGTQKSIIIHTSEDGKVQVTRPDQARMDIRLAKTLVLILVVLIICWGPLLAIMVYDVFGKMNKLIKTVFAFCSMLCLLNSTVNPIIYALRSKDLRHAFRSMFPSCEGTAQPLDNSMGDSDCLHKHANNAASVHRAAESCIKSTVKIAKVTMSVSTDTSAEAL

For the molecule `CCCCC/C=C\C/C=C\C/C=C\C/C=C\CCCC(=O)NCC(=O)O` [ARACHIDONOYL GLYCINE], the Activity in the data set on Mus musculus [1] is recorded as 60%; in [2], 213%; in data set [3], 100%; in data set [4] it was 50%. Further, the T/C in the data set with RAW [5] was found to be 1; in the data set with RAW [6], 1.2; in the data set with RAW [7] it was 1.4; in the data set with RAW [8] it was 1.85; with RAW [9], 2.95.
As to `CCCCCCC(C)(C)c1cc(O)c2c(c1)OC(C)(C)[C@@H]1CC=C(C(=O)O)C[C@@H]21` [LENABASUM], the Activity result with Rattus norvegicus [10] was “<=60%”; with Mus musculus [12], 42.3%; in the data set with Mus musculus [13], 65.5%; in the data set with Mus musculus [14], 24%; with Mus musculus [18], 75%; in the data set with Blood [20] it was above 90%. In the data set with Rattus norvegicus [11], the ED50 amounted to 4.2 mg/kg. The Ki on Cannabinoid receptor 1 stood at 5.7 nM. This molecule showed an inhibition at 10 µM in data set [15] of 88%. Moreover, the Ratio is 2 in [16], 2 in the data set on Blood [17] and 7 in the data set on Mus musculus [19]. In addition, the concentration at 2 h in [21] was found to be 599 ng/mL. Further, the remaining at 2 h came to 103% in data set [22], 90% in [23], 86% in [24] and 83% in data set [25].
As for `CCCCCCCC/C=C\CCCCCCCC(=O)NC(C)(C)C(=O)O`, in data set [2], the Activity is 118%.
Regarding `CCCCCc1cc(O)c2c(c1)OC(C)(C)[C@@H]1CCC(C(=O)O)=C[C@@H]21`, in the data set filed under Mus musculus [26], the Activity was 20%.
For `CCCCC/C=C\C/C=C\C/C=C\CCCCC(=O)NCC(=O)O`, the Activity in [2] is recorded as 203%.
Regarding `CCCCC/C=C\C/C=C\C/C=C\C/C=C\CCCC(=O)NC(C)(C)C(=O)O`, the Activity in [2] is given as 220%.
Same read-out and setting: to `CCCCC/C=C\C/C=C\C/C=C\C/C=C\CCCC(=O)N[C@@H](C)C(=O)O` belongs 212%; to `CCCCCCCCCCCCCCCC(=O)NCC(=O)O` [PALMITOYL GLYCINE], 100%.

For orientation: ED50 means the midpoint of the dose-response relation. As a reminder, the Ki is the dissociation constant of the complex between target and ligand, obtained from inhibition or displacement. What is called inhibition is the change of the read-out against control, counted positive when it falls.
